Source: PubChem BioAssay (Broad Institute)
IDH1 mut inh: IDH1 R132H (human) inhibition. 70,000 tested, 0.18% active. AID 624101. inhibition, % at 10 µM. IDH1 R132H reductase, diaphorase/resazurin fluorescence, 60 min. O75874; in the data active = inhibition above about 34%; inconclusive = no clear call, values can overlap the other calls; inactive = below about 11%;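 also: 0% = DMSO and 100% = no enzyme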
Target sequence (O75874 whole entry R132H): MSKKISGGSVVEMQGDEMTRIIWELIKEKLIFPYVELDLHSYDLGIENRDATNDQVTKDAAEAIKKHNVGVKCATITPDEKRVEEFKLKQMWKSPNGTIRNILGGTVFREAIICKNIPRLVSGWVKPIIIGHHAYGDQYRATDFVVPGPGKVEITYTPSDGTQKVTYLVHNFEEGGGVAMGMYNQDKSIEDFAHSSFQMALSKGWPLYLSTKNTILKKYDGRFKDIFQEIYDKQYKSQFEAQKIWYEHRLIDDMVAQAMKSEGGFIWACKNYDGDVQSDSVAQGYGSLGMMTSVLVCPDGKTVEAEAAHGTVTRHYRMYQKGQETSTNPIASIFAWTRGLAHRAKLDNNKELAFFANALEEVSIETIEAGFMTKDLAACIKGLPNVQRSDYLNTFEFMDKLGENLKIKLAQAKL
KDM4C inh: KDM4C (human) demethylase inhibition; 96,000 tested, 0.15% active; GST-KDM4C 2-372, H3K9me3 peptide, LANCE TR-FRET; inhibition, % at 12.5 µM; Q9H3R0;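 active = mean replicate inhibition above about 25%, with at least 55% of replicates also reaching it, limit read from the data, passing the limit was not always enough; inconclusive = only one of those two conditions met; inactive = neither condition met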
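Compound: one test concentration per compound; Material: GST-GASC-1 enzyme fragment 2-372; Amount: GASC-1 enzyme at 10 nM final in reaction; Also added: H3K9me3 peptide substrate, Fe(II), 2-oxoglutarate; Technique: LANCE TR-FRET; Times: 30 min demethylation and 1 h detection at room temperature.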
Tcruzi prolif: blocks T. cruzi growth in NIH3T3 culture; T. cruzi beta-gal in NIH3T3, GalScreen luminescence, 90 h; inhibition, % at 8.34 µM; 77,000 tested, 5.9% active;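 active = mean inhibition above about 93%, with at least 55% of replicates each passing it, limit read from the data, passing the limit was not always enough; inconclusive = only one of those two conditions holds; inactive = neither condition holds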
Pf Dd2 inh: inhibitors of Plasmodium falciparum Dd2 growth. activity change, % at 10 µM. AID 1159554. P. falciparum Dd2 growth, SYBR Green, 72 h; active compounds read low. 94,000 tested, 2.3% active; in the data active = activity change below about -80%; inconclusive = no clear call, values can overlap the other calls
Numbers without * were called inactive; ? = inconclusive; . = no result shown. An excerpt weighted towards active compounds, which were near 5.9% of everything screened.

SMILES	IDH1 mut inh	KDM4C inh	Tcruzi prolif	Pf Dd2 inh
Cc1ccc(S(=O)(=O)N(C)C[C@@H]2Oc3ncc(-c4ccncc4)cc3C(=O)N([C@@H](C)CO)C[C@H]2C)cc1	2.5	38.8*	99.4	-49.3
O=C(C[C@@H]1CC[C@@H]2[C@H](COC[C@@H](O)CN2C(=O)c2ccccc2F)O1)NCc1ccc(-c2ccccc2)cc1	.	0.5	.	-86.2*
COc1cccc(C#Cc2ccc([C@H]3[C@H](C#N)N(C(=O)C4CCCC4)[C@H]3CO)cc2)c1	.	-3.8	.	-56.5
COc1ccc(S(=O)(=O)Nc2ccc3c(c2)C(=O)N([C@@H](C)CO)C[C@H](C)[C@H](CN(C)C(=O)NC2CCCCC2)OCCCC[C@@H](C)O3)cc1	.	-0.8	30.2	-88.2*
COc1ccccc1NC(=O)C1=C(C)NC(SCC(N)=O)=C(C#N)C1c1ccccc1 (stereo not given)	-0.4	.	.	.
C[C@H](CO)N1C[C@H](C)[C@@H](CN(C)S(=O)(=O)c2cccc(F)c2)Oc2ncc(C#CC3CC3)cc2C1=O	.	-0.5	-88.3	-55.8
CC(C)C#Cc1ccc([C@@H]2[C@@H](CO)N3C(=O)CN(C(=O)C4CCCCC4)C[C@@H]23)cc1	.	-1.2	.	-85.1*
O=C(C[C@H]1C[C@H]2c3cc(NC(=O)Cc4ccncc4)ccc3O[C@H]2[C@H](CO)O1)NCc1ccccc1	0.1	-2.1	6.3	-89.2*
CCCN(C)C[C@H]1OCCCC[C@@H](C)Oc2ccc(NS(=O)(=O)c3ccc(C)cc3)cc2C(=O)N([C@H](C)CO)C[C@@H]1C	1.4	2.5	90.5	-52.3
C[C@@H]1CCCCO[C@@H](CN(C)S(=O)(=O)c2cn(C)cn2)[C@H](C)CN([C@H](C)CO)C(=O)c2cc(NS(C)(=O)=O)ccc2O1	-5.0	0.5	32.9	40.3
C[C@H](CO)N1C[C@H](C)[C@@H](CN(C)S(C)(=O)=O)Oc2ncc(C3=CCCCC3)cc2C1=O	.	1.4	36.6	29.7
C/C=C/c1ccc2c(c1)O[C@H](CN(C)Cc1ccc(C(=O)O)cc1)[C@@H](C)CN([C@H](C)CO)S2(=O)=O	6.4	1.9	.	-85.9*
O=S(=O)(c1cccs1)N1CCCCN2[C@@H](CO)[C@@H](c3ccc(Br)cc3)[C@@H]2C1	.	0.1	88.1	-56.5
COc1ccc2c3c([nH]c2c1)[C@H](CO)N(CC1CC1)CC31CN(C(=O)c2ccccc2)C1	.	-0.3	.	-82.5*
C[C@@H]1CCCCO[C@@H](CN(C)C(=O)C2CCCCC2)[C@H](C)CN([C@H](C)CO)C(=O)c2cc(NC(=O)Nc3ccc4c(c3)OCO4)ccc2O1	1.7	-0.8	106.6*	0.4
C[C@@H]1CN([C@@H](C)CO)C(=O)c2cccc(NC(=O)CCCCCC(=O)Nc3ccccc3N)c2O[C@H]1CN(C)C	0.7	1.2	.	-62.0
O=C(CCCCCC(=O)N/N=C/c1cc(O)ccc1O)NO	68.8*	.	.	.
N#C[C@H]1[C@@H](c2ccccc2-c2ccccc2F)[C@@H](CO)N1C(=O)C1CCOCC1	.	1.4	.	-94.9*
Cc1noc(C)c1S(=O)(=O)Nc1ccc2c(c1)C(=O)N([C@H](C)CO)C[C@@H](C)[C@@H](CN(C)C(=O)Nc1cccc3ccccc13)OCCCC[C@@H](C)O2	.	-2.9	82.9	-88.1*
CC(C)=CCC/C(C)=C/CC/C(C)=C/CSc1ncn[nH]1	0.6	.	.	.
C[C@@H]1CCCCO[C@@H](CN(C)Cc2ccc(Cl)c(Cl)c2)[C@H](C)CN([C@H](C)CO)C(=O)c2cc(NC(=O)Nc3ccc4c(c3)OCO4)ccc2O1	-0.8	-2.9	98.0	-87.5*
COc1cccc(CN(C)C[C@H]2OCc3ccccc3-c3c(n(C)c4ccccc34)C(=O)N([C@@H](C)CO)C[C@H]2C)c1	.	-3.2	.	-86.5*
c1ccc(-n2nnnc2CSc2ncn[nH]2)cc1	0.1	.	.	.
Cc1cccc(OCC(=O)Nc2cccc(C(=O)O)c2C)c1	-0.9	.	.	.
O=C(O)CCc1ccc(-c2cccs2)n1-c1cc(Cl)ccc1O	-0.1	.	.	.
COc1ccc(OC)c(/C=C/C(=O)O)c1	3.7	.	.	.
C[C@H]1CN([C@@H](C)CO)C(=O)Cc2cc(NC(=O)C3CCCCC3)ccc2O[C@@H]1CN(C)Cc1ccc(C(=O)Nc2ccccc2N)cc1	0.2	-0.9	.	-87.7*
COc1ccc(S(=O)(=O)N2CCC3(CC2)CN(Cc2ccncc2)[C@H](CO)c2[nH]c4cc(OC)ccc4c23)cc1	.	-0.4	.	-87.8*
COc1ccc(C)cc1S(=O)(=O)N1CCC(C(=O)Nc2cc([N+](=O)[O-])ccc2C)CC1	0.0	.	.	.
